Laboratory results published in article PMC11847724 (Neoplasia (New York, N.Y.), 2025).

Tests used:
[1] = system: advanced or metastatic solid tumors; test: Tumor response by RECIST v1.1; format: in vivo, human; conditions: RECIST v1.1, all doses
Outline: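 Participants received daily oral test compound at 25 to 700 mg/day in 28-day cycles. Best observed response was listed per participant without statistical analysis.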

[2] = Plasma pharmacokinetics of ESK-440 and metabolite CEP-38901; format: in vivo, human
[3] = system: rats; conditions: highest dose administered; cited from earlier work
[4] = system: ALK; conditions: preclinical studies ref 9, 10; cited from earlier work
[5] = system: FAK; conditions: preclinical studies ref 9, 10; cited from earlier work
[6] = system: ALK- and FAK-driven xenograft models; conditions: multiple ALK- and FAK-driven xenograft models ref 9, 10; cited from earlier work
[7] = all tested species ref 9; cited from earlier work

## CNC(=O)c1ccccc1Nc1nc(Nc2ccc3c(c2OC)CCC[C@H](N2CCN(CCO)CC2)C3)ncc1Cl [ESK-440]
[1]
  best overall response: stable disease: 7 participants
  complete or partial response: No participant
[2]; 25 mg/day (N = 3)
  Robs (observed accumulation ratio = AUCτ on day 15/AUC0-24 on day 1): 3.3 (0.76)
[2]; 50 mg/day (N = 3)
  Robs (observed accumulation ratio = AUCτ on day 15/AUC0-24 on day 1): 2.2 (1.11)
[2]; 100 mg/day (N = 3)
  Robs (observed accumulation ratio = AUCτ on day 15/AUC0-24 on day 1): 4.2 (3.47)
[2]; 150 mg/day (N = 3)
  Robs (observed accumulation ratio = AUCτ on day 15/AUC0-24 on day 1): 3.1 (0.17)
[2]; 250 mg/day (N = 4)
  Robs (observed accumulation ratio = AUCτ on day 15/AUC0-24 on day 1): 2.9 (0.81)
[2]; 350 mg/day (N = 4)
  Robs (observed accumulation ratio = AUCτ on day 15/AUC0-24 on day 1): 3.3 (0.63)
[2]; 500 mg/day (N = 4)
  Robs (observed accumulation ratio = AUCτ on day 15/AUC0-24 on day 1): 2.4 (0.43)
[2]; 700 mg/day (N = 5)
  Robs (observed accumulation ratio = AUCτ on day 15/AUC0-24 on day 1): 2.2 (0.74)
[2]; day 1 and day 15, up to 500 mg/day
  dose dependence of Cmax and AUC0-24: dose-proportional
[2]; human, plasma, oral
  half-life: 9.4 to 20.8 h
[2]; human, plasma, oral, 25 mg/day
  AUC: 0.666 µg·h/mL
[2]; human, plasma, oral, 25 mg/day, AUC0-24, Day 1, 25 mg/day (N = 3)
  AUC(0-t): 0.222 µg·h/mL
[2]; human, plasma, oral, 25 mg/day, AUC0-t, Day 1, 25 mg/day (N = 3)
  AUC(0-t): 0.223 µg·h/mL
[2]; human, plasma, oral, 25 mg/day, AUC0-t, Day 15, 25 mg/day (N = 3)
  AUC(0-t): 0.666 µg·h/mL
[2]; human, plasma, oral, 25 mg/day, Day 1, 25 mg/day (N = 3)
  Cmax: 0.0207 µg/mL
[2]; human, plasma, oral, 25 mg/day, Day 15, 25 mg/day (N = 3)
  Cmax: 0.0367 µg/mL
[2]; human, plasma, oral, 25 mg/day, tmax, Day 1, 25 mg/day (N = 3), median (range)
  Tmax: 3 h
[2]; human, plasma, oral, 25 mg/day, tmax, Day 15, 25 mg/day (N = 3), median (range)
  Tmax: 3 h
[2]; human, plasma, oral, 50 mg/day
  AUC: 0.995 µg·h/mL
[2]; human, plasma, oral, 50 mg/day, AUC0-24, Day 1, 50 mg/day (N = 3)
  AUC(0-t): 0.509 µg·h/mL
[2]; human, plasma, oral, 50 mg/day, AUC0-t, Day 1, 50 mg/day (N = 3)
  AUC(0-t): 0.517 µg·h/mL
[2]; human, plasma, oral, 50 mg/day, AUC0-t, Day 15, 50 mg/day (N = 3)
  AUC(0-t): 1.02 µg·h/mL
[2]; human, plasma, oral, 50 mg/day, Day 1, 50 mg/day (N = 3)
  Cmax: 0.0381 µg/mL
[2]; human, plasma, oral, 50 mg/day, Day 15, 50 mg/day (N = 3)
  Cmax: 0.0556 µg/mL
[2]; human, plasma, oral, 50 mg/day, tmax, Day 1, 50 mg/day (N = 3), median (range)
  Tmax: 3 h
[2]; human, plasma, oral, 50 mg/day, tmax, Day 15, 50 mg/day (N = 3), median (range)
  Tmax: 3.9 h
[2]; human, plasma, oral, 100 mg/day
  AUC: 5.42 µg·h/mL
[2]; human, plasma, oral, 100 mg/day, AUC0-24, Day 1, 100 mg/day (N = 3)
  AUC(0-t): 1.48 µg·h/mL
[2]; human, plasma, oral, 100 mg/day, AUC0-t, Day 1, 100 mg/day (N = 3)
  AUC(0-t): 1.54 µg·h/mL
[2]; human, plasma, oral, 100 mg/day, AUC0-t, Day 15, 100 mg/day (N = 3)
  AUC(0-t): 5.66 µg·h/mL
[2]; human, plasma, oral, 100 mg/day, Day 1, 100 mg/day (N = 3)
  Cmax: 0.0973 µg/mL
[2]; human, plasma, oral, 100 mg/day, Day 15, 100 mg/day (N = 3)
  Cmax: 0.273 µg/mL
[2]; human, plasma, oral, 100 mg/day, tmax, Day 1, 100 mg/day (N = 3), median (range)
  Tmax: 2 h
[2]; human, plasma, oral, 100 mg/day, tmax, Day 15, 100 mg/day (N = 3), median (range)
  Tmax: 4 h
[2]; human, plasma, oral, 150 mg/day
  AUC: 4.98 µg·h/mL
[2]; human, plasma, oral, 150 mg/day, AUC0-24, Day 1, 150 mg/day (N = 3)
  AUC(0-t): 1.58 µg·h/mL
[2]; human, plasma, oral, 150 mg/day, AUC0-t, Day 1, 150 mg/day (N = 3)
  AUC(0-t): 1.56 µg·h/mL
[2]; human, plasma, oral, 150 mg/day, AUC0-t, Day 15, 150 mg/day (N = 3)
  AUC(0-t): 4.95 µg·h/mL
[2]; human, plasma, oral, 150 mg/day, Day 1, 150 mg/day (N = 3)
  Cmax: 0.128 µg/mL
[2]; human, plasma, oral, 150 mg/day, Day 15, 150 mg/day (N = 3)
  Cmax: 0.321 µg/mL
[2]; human, plasma, oral, 150 mg/day, tmax, Day 1, 150 mg/day (N = 3), median (range)
  Tmax: 3.1 h
[2]; human, plasma, oral, 150 mg/day, tmax, Day 15, 150 mg/day (N = 3), median (range)
  Tmax: 2.1 h
[2]; human, plasma, oral, 250 mg/day
  AUC: 13.3 µg·h/mL
[2]; human, plasma, oral, 250 mg/day, AUC0-24, Day 1, 250 mg/day (N = 4)
  AUC(0-t): 4.74 µg·h/mL
[2]; human, plasma, oral, 250 mg/day, AUC0-t, Day 1, 250 mg/day (N = 4)
  AUC(0-t): 4.85 µg·h/mL
[2]; human, plasma, oral, 250 mg/day, AUC0-t, Day 15, 250 mg/day (N = 4)
  AUC(0-t): 14.2 µg·h/mL
[2]; human, plasma, oral, 250 mg/day, Day 1, 250 mg/day (N = 4)
  Cmax: 0.435 µg/mL
[2]; human, plasma, oral, 250 mg/day, Day 15, 250 mg/day (N = 4)
  Cmax: 0.732 µg/mL
[2]; human, plasma, oral, 250 mg/day, tmax, Day 1, 250 mg/day (N = 4), median (range)
  Tmax: 3.5 h
[2]; human, plasma, oral, 250 mg/day, tmax, Day 15, 250 mg/day (N = 4), median (range)
  Tmax: 3.5 h
[2]; human, plasma, oral, 350 mg/day
  AUC: 16.8 µg·h/mL
[2]; human, plasma, oral, 350 mg/day, AUC0-24, Day 1, 350 mg/day (N = 4)
  AUC(0-t): 5.18 µg·h/mL
[2]; human, plasma, oral, 350 mg/day, AUC0-t, Day 1, 350 mg/day (N = 4)
  AUC(0-t): 5.32 µg·h/mL
[2]; human, plasma, oral, 350 mg/day, AUC0-t, Day 15, 350 mg/day (N = 4)
  AUC(0-t): 17.9 µg·h/mL
[2]; human, plasma, oral, 350 mg/day, Day 1, 350 mg/day (N = 4)
  Cmax: 0.334 µg/mL
[2]; human, plasma, oral, 350 mg/day, Day 15, 350 mg/day (N = 4)
  Cmax: 0.869 µg/mL
[2]; human, plasma, oral, 350 mg/day, tmax, Day 1, 350 mg/day (N = 4), median (range)
  Tmax: 5 h
[2]; human, plasma, oral, 350 mg/day, tmax, Day 15, 350 mg/day (N = 4), median (range)
  Tmax: 4 h
[2]; human, plasma, oral, 500 mg/day
  AUC: 36.5 µg·h/mL
[2]; human, plasma, oral, 500 mg/day, AUC0-24, Day 1, 500 mg/day (N = 5)
  AUC(0-t): 17.7 µg·h/mL
[2]; human, plasma, oral, 500 mg/day, AUC0-t, Day 1, 500 mg/day (N = 5)
  AUC(0-t): 17.8 µg·h/mL
[2]; human, plasma, oral, 500 mg/day, AUC0-t, Day 15, 500 mg/day (N = 4)
  AUC(0-t): 37.6 µg·h/mL
[2]; human, plasma, oral, 500 mg/day, Day 1, 500 mg/day (N = 5)
  Cmax: 1.16 µg/mL
[2]; human, plasma, oral, 500 mg/day, Day 15, 500 mg/day (N = 4)
  Cmax: 1.91 µg/mL
[2]; human, plasma, oral, 500 mg/day, tmax, Day 1, 500 mg/day (N = 5), median (range)
  Tmax: 4.1 h
[2]; human, plasma, oral, 500 mg/day, tmax, Day 15, 500 mg/day (N = 4), median (range)
  Tmax: 6.8 h
[2]; human, plasma, oral, 700 mg/day
  AUC: 25.7 µg·h/mL
[2]; human, plasma, oral, 700 mg/day, AUC0-24, Day 1, 700 mg/day (N = 5)
  AUC(0-t): 11.3 µg·h/mL
[2]; human, plasma, oral, 700 mg/day, AUC0-t, Day 1, 700 mg/day (N = 5)
  AUC(0-t): 11.5 µg·h/mL
[2]; human, plasma, oral, 700 mg/day, AUC0-t, Day 15, 700 mg/day (N = 5)
  AUC(0-t): 25.9 µg·h/mL
[2]; human, plasma, oral, 700 mg/day, Day 1, 700 mg/day (N = 5)
  Cmax: 0.839 µg/mL
[2]; human, plasma, oral, 700 mg/day, Day 15, 700 mg/day (N = 5)
  Cmax: 1.31 µg/mL
[2]; human, plasma, oral, 700 mg/day, tmax, Day 1, 700 mg/day (N = 5), median (range)
  Tmax: 4 h
[2]; human, plasma, oral, 700 mg/day, tmax, Day 15, 700 mg/day (N = 5), median (range)
  Tmax: 6.1 h
[2]; human, plasma, oral, median tmax, range across dose levels, day 1
  Tmax: 2 to 5 h
[2]; human, plasma, oral, median tmax, range across dose levels, day 15
  Tmax: 2.1 to 6.8 h
[3]
  highest non-severely toxic dose (HNSTD): 30 mg/kg
[4]
  potency: low nanomolar
[5]
  potency: low nanomolar
[6]
  antitumor efficacy: dose-dependent antitumor efficacy
[7]
  oral bioavailability: acceptable
